{"source": "ChEMBL document CHEMBL3992509", "about": "“Discovery of a Highly Potent, Selective, and Metabolically Stable Inhibitor of Receptor-Interacting Protein 1 (RIP1) for the Treatment of Systemic Inflammatory Response Syndrome” (J Med Chem, 2017)", "key": {"Cytochrome P450 2D6": {"target": "Cytochrome P450 2D6 (Homo sapiens, UniProt P10635)", "sequence (P10635 whole entry)": "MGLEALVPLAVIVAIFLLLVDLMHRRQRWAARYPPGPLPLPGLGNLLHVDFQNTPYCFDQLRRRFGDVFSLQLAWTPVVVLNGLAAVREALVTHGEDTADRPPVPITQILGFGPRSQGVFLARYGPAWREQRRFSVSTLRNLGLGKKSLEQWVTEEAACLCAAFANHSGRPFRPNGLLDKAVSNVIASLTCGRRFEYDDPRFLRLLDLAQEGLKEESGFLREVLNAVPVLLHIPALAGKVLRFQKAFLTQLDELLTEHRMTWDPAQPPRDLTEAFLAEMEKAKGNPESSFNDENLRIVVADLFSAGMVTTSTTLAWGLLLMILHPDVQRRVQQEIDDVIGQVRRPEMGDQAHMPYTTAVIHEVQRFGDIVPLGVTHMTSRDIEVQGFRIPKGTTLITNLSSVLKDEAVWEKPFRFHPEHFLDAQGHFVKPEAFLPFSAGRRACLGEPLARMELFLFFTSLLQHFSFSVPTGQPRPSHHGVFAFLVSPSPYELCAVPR", "test": "Inhibition of CYP2D6 (unknown origin)", "format": "ADME"}, "[1]": {"target": "T1, Receptor-interacting serine/threonine-protein kinase 1 (Homo sapiens) (UniProt Q13546)", "T1 sequence (whole entry)": "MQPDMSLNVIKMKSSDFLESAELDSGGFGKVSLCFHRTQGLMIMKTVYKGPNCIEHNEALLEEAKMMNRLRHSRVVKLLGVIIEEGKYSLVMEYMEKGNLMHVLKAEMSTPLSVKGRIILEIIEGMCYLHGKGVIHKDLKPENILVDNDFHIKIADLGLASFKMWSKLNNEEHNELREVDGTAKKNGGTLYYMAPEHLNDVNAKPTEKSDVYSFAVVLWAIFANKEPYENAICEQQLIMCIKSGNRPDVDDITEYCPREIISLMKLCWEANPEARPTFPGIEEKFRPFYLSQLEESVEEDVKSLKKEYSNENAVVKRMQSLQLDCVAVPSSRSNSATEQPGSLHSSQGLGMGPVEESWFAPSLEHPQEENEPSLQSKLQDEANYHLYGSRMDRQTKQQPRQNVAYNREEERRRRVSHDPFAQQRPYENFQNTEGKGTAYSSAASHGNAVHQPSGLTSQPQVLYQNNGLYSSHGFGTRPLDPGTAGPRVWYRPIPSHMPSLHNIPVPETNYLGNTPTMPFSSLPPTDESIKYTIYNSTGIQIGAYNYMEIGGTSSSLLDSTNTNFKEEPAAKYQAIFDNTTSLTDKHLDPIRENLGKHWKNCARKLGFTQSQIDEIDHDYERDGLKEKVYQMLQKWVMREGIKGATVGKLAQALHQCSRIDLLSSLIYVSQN", "test": "Inhibition of TNFalpha/z-VAD-FMK-induced RIP1 phosphorylation in human HT-29 cells by Western blot method", "format": "cell-based"}, "Mus musculus [2]": {"tested_on": "Mus musculus", "test": "Protection against TNFalpha-induced mortality in C57BL/6J mouse assessed as survival rate at 3 mg/kg, ip pretreated for 17 mins followed by TNFalpha injection and subsequent compound treatment once in every 12 hrs measured every 30 mins up to 60 hrs post TNFalpha injection during compound dosing (reference value: 50%)", "format": "functional"}, "Mus musculus [3]": {"tested_on": "Mus musculus", "test": "(§1) Protection against TNFalpha-induced pancreas damage in C57BL/6J mouse at 0.3 to 3 mg/kg, ip pretreated for 17 mins followed by TNFalpha injection and subsequent compound treatment once in every 12 hrs measured 24 hrs post TNFalpha injection by hematoxylin and eosin staining based assay", "format": "functional, organism-based", "in_short": "(§2)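 Mice given mTNFα IV; compound 0.3, 1, 3 mg/kg IP 17 min before and every 12 h. Killed 24 h post-TNFα. Organs fixed 24 h in 10% neutral buffered formalin, paraffin-embedded, 5-μm sections, H&E stained; ×200, at least three mice each.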"}, "[4]": {"target": "T2, Receptor-interacting serine/threonine-protein kinase 1 (Homo sapiens, UniProt Q13546)", "T2 sequence (Q13546 whole entry)": "T1 sequence (whole entry)", "test": "Inhibition of RIP1 (unknown origin) using MBP as substrate preincubated for 15 mins followed by MBP/ATP mixture addition measured after 90 mins by ADP-Glo kinase assay", "in_short": "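Recombinant RIP1 pre-incubated 15 min with compound or DMSO in 25 mM HEPES pH 7.2, 20 mM MgCl2, 12.5 mM MnCl2, 5 mM EGTA, 2 mM EDTA, 12.5 mM β-glycerol phosphate, 2 mM DTT. Reaction started with ATP (50 μM final) and MBP (20 μM final), run 90 min at room temperature. ADP-Glo luminescence read-out.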"}, "[5]": {"test": "Half life in human liver microsomes in presence of NADPH by LC-MS/MS analysis", "format": "ADME, microsome"}, "[6]": {"target": "Indoleamine 2,3-dioxygenase 1 (Homo sapiens, UniProt P14902)", "sequence (P14902 whole entry)": "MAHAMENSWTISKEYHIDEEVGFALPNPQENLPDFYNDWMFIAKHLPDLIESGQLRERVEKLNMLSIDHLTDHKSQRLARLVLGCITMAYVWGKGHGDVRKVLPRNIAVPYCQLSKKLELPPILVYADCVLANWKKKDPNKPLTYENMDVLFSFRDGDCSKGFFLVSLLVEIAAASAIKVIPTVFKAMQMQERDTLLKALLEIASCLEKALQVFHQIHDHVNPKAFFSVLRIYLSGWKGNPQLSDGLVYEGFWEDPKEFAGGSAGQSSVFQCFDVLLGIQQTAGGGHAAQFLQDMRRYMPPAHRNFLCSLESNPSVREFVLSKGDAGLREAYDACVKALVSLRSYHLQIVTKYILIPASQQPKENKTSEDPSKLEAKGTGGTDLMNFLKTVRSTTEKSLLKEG", "test": "Inhibition of recombinant human IDO expressed in Escherichia coli assessed as reduction in kynurenine production at 200 uM using L-tryptophan as substrate after 3 hrs by methylene blue dye based assay", "in_short": "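Reaction mix: 50 mM MES pH 6.5, 20 mM ascorbate, 2250 U/mL catalase, 10 μM methylene blue, 200 μM L-Trp, 100 nM recombinant IDO, 200 μM compound or DMSO. Incubated 37 °C for 3 h; kynurenine colour read at 321 nm.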"}, "Mus musculus [7]": {"tested_on": "Mus musculus", "test": "Toxicity in C57BL/6J mouse assessed as injury at 50 mg/kg administered once in every 3 hrs for 24 hrs", "format": "organism-based", "settings": "in vivo", "in_short": "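Mice dosed 50 mg/kg every 3 h for 24 h and examined for injury.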"}, "Cytochrome P450 1A2": {"target": "T3, Cytochrome P450 1A2 (Homo sapiens, UniProt P05177)", "T3 sequence (P05177 whole entry)": "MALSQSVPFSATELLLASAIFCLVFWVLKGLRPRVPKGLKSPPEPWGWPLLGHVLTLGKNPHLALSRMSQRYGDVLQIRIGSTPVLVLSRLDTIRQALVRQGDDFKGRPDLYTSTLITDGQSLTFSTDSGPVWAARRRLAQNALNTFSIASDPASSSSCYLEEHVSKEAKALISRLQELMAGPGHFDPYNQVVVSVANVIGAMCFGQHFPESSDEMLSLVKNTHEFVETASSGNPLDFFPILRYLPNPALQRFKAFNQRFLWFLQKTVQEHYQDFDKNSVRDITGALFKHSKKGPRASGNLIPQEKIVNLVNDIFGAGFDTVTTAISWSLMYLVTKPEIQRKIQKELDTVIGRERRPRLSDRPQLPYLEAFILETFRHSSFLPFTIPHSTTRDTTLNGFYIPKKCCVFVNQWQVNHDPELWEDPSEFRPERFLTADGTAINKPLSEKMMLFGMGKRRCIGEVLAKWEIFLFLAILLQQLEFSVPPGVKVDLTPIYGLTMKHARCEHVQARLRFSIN", "test": "Inhibition of CYP1A2 (unknown origin)", "format": "ADME"}, "Cytochrome P450 2C9": {"target": "Cytochrome P450 2C9 (Homo sapiens, UniProt P11712)", "sequence (P11712 whole entry)": "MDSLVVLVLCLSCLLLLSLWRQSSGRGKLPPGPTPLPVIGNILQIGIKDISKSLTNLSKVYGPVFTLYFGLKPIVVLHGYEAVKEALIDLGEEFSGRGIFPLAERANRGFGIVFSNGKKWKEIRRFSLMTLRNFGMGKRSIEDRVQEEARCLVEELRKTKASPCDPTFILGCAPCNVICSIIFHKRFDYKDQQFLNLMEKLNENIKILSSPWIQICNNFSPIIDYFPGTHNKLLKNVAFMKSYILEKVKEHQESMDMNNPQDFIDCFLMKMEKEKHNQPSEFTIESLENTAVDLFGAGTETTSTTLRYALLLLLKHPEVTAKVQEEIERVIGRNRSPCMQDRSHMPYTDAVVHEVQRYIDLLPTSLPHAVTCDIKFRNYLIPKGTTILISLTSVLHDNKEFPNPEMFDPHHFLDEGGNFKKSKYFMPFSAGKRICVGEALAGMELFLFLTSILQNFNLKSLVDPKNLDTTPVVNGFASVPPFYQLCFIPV", "test": "Inhibition of CYP2C9 (unknown origin)", "format": "ADME"}, "[8]": {"test": "Bioavailability in C57BL/6J mouse at 10 mg/kg, ip by LC-MS/MS analysis", "format": "ADME, organism-based", "settings": "in vivo", "in_short": "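C57BL/6 mice (n = 3) dosed IV, IP or PO; blood sampled by eye puncture at various time points; plasma levels by LC-MS/MS; parameters from individual animal data by non-compartmental analysis.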"}, "Mus musculus [9]": {"tested_on": "Mus musculus", "test": "Protection against TNFalpha-induced multiorgan damage in C57BL/6J mouse assessed as blood urea nitrogen level at 0.3 to 3 mg/kg, ip pretreated for 17 mins followed by TNFalpha injection and subsequent compound treatment once in every 12 hrs measured 24 hrs post TNFalpha injection", "format": "functional, organism-based", "in_short": "(§3)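 C57BL/6 mice given 4 μg mTNFα (~0.18 mg/kg) IV. Compound 0.3, 1, 3 mg/kg IP 17 min before and then every 12 h; vehicle controls. Blood taken 12 h and 24 h after TNFα. Assays: IL-6 and IL-1β; serum LDH, CK, AST, creatinine, BUN, amylase.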"}, "Mus musculus [10]": {"tested_on": "Mus musculus", "test": "Protection against TNFalpha-induced multiorgan damage in C57BL/6J mouse assessed as inhibition of TNFalpha-induced increase in IL-1beta level at 0.3 to 3 mg/kg, ip pretreated for 17 mins followed by TNFalpha injection and subsequent compound treatment once in every 12 hrs measured after 12 hrs", "format": "functional, organism-based", "in_short": "as §3"}, "Mus musculus [11]": {"tested_on": "Mus musculus", "test": "as §1, with “thymus” for “pancreas”, “mouse assessed as reduction in immune cell infiltration” for “mouse”", "format": "functional, organism-based", "in_short": "as §2"}}, "note": "pIC50: −log10 of the molar value. Active and inactive are the calls of the source. The rule behind the calls is not given here."}
{"smiles": "CCC(C)(C)C(=O)N(O)Cc1ccccc1", "values": [{"measurement": "pIC50", "setting": "Cytochrome P450 2D6", "result": "< 4.30"}, {"measurement": "inhibition", "setting": "[1]", "result": "Active"}, {"measurement": "survival at 3 mg/kg", "setting": "Mus musculus [2]", "result": 100, "unit": "%"}, {"measurement": "Activity", "setting": "Mus musculus [3]", "result": "Active"}, {"measurement": "pIC50", "setting": "[4]", "result": 7.89}, {"measurement": "half-life", "setting": "[5]", "result": 2.13, "unit": "h"}, {"measurement": "inhibition (INH)", "setting": "[6]", "result": "Not Active"}, {"measurement": "Activity", "setting": "Mus musculus [7]", "result": "Non-Toxic"}, {"measurement": "pIC50", "setting": "Cytochrome P450 1A2", "result": "< 4.30"}, {"measurement": "pIC50", "setting": "Cytochrome P450 2C9", "result": "< 4.30"}, {"measurement": "bioavailability", "setting": "[8]", "result": 100, "unit": "%"}, {"measurement": "Activity", "setting": "Mus musculus [9]", "result": "Active"}, {"measurement": "inhibition", "setting": "Mus musculus [10]", "result": "Active"}, {"measurement": "Activity", "setting": "Mus musculus [11]", "result": "Active"}]}
